This is an account of results in ChEMBL document CHEMBL3407348, “Antileishmanial activity of quinazoline derivatives: synthesis, docking screens, molecular dynamic simulations and electrochemical studies” (Eur J Med Chem, 2015).

≈ marks a conversion by molar mass, not a printed value. Some results are limits rather than exact numbers.

Data set [1] deals with Leishmania mexicana. Nature of the data set: Antiparasitic activity against Leishmania mexicana MHOM/BZ/61/M379 assessed as oxygen consumption at 5.74 mM during 1 hr by fluorescence assay (reference value: 100%). It counts as functional. The method in brief: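 Promastigotes (5 × 10⁶) were placed in microplate wells containing an oxygen-sensitive fluorophore with the test agent for 1 or 2 h. Oxygen consumption was read as fluorescence on a plate reader and expressed relative to untreated parasites (100%). Sodium cyanide served as the mitochondrial-damage control and dithionite as the oxygen-abolition control. Run in triplicate, with at least four independent experiments.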

Data set [2] relates to Leishmania mexicana. Nature of the data set: Antiparasitic activity against promastigote form of Leishmania mexicana MHOM/BZ/61/M379 at 100 uM after 24 hrs by haemocytometer. The data set is classed as functional. To be noted: for inhibition at 100 µM: MHOM/BZ/61/M379, 72 h, in the assay text read “72 hrs” for “24 hrs”. The method in brief: (§1)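 Promastigotes were grown in DMEM with L-glutamine and 4,500 mg/L glucose, without bicarbonate, plus 10% fetal calf serum. Serial compound dilutions (1:10 compound:medium) were mixed with an equal volume of 2 × 10⁶ parasites/mL at 26 °C. Parasites were counted by hemacytometer in triplicate. Growth inhibition was expressed as a percentage of the no-drug control, with 100 µM used for the initial screen.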

The target of another data set is T1, Pteridine reductase 1 (Leishmania major, UniProt Q01782).
T1 sequence (Q01782 whole entry): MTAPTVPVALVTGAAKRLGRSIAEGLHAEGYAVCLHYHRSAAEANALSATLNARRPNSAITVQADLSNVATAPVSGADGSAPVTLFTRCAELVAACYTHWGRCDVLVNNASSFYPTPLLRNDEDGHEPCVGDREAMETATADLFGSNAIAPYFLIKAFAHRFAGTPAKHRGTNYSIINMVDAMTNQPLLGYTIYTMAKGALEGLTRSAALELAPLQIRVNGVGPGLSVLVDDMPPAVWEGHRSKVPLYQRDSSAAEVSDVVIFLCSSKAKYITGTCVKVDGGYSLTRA

A short description of a further data set: physchem. To be noted: phosphate buffered saline, pH 7.4.
Data set [3] is described as follows: Retention time of the compound. The data set is classed as physicochemical. The method in brief:
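Reverse-phase HPLC on an RP-amide column (150 × 4.6 mm, 5 µm) with guard column. Mobile phase was 10 mM phosphate buffer pH 3.3 and acetonitrile (60:40 v/v) at 1.00 mL/min and 30 °C, with an 8 min run. UV detection at 240 and 272 nm.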

Data set [4] concerns the target Bifunctional dihydrofolate reductase-thymidylate synthase (Leishmania major, UniProt P07382). Nature of the data set: Binding affinity to Leishmania major DHFR.
In data set [5] the test system is Leishmania mexicana. The data set can be described thus: Antiparasitic activity against promastigote form of Leishmania mexicana MHOM/BZ/61/M379 after 24 hrs by haemocytometer. The data set is classed as functional, organism-based. The method in brief:
as §1

The test system of data set [6] is Leishmania mexicana. To be noted: MHOM/BZ/61/M379, 100 uM.
Data set [7] deals with Leishmania mexicana. Particulars: MHOM/BZ/61/M379, 100 uM. The source holds these as a separate data set.
The subject of data set [8] is Leishmania mexicana. The data set can be described thus: Antiparasitic activity against promastigote form of Leishmania mexicana MHOM/BZ/61/M379 after 72 hrs by haemocytometer. To be noted: MHOM/BZ/61/M379, 72 h.
A short description of another data set: in vitro. Particulars: mouse, L929 cells.

By inhibition is commonly meant the percentage by which the read-out fell short of the control. For orientation: Kd means the free concentration of one partner at which half of the binding sites on the other are occupied at equilibrium, for simple one-to-one binding. High values mean weaker binding, low ones tighter binding. One may read the solubility as the dissolved amount per volume that the medium holds. One may read the IC50 as the point on the concentration scale where inhibition reaches its midpoint. By viability is commonly meant a per cent measure of how many cells are alive, often set against a control. High values mean less harm to the cells, low ones more harm to the cells.

Bifunctional dihydrofolate reductase-thymidylate synthase, sequence (P07382 whole entry): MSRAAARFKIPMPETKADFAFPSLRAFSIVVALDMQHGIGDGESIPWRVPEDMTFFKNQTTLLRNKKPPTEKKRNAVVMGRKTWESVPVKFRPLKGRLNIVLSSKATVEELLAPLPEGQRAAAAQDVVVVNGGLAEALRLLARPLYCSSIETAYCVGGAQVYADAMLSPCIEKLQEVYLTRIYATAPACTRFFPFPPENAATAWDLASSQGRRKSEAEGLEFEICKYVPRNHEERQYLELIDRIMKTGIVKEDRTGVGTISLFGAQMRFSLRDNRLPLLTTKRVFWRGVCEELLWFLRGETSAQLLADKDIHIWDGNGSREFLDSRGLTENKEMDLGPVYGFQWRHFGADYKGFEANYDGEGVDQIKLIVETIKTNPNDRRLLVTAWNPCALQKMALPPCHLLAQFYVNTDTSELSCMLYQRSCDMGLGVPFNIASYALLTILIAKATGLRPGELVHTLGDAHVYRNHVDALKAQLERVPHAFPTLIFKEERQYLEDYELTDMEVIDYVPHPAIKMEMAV

For `O=S([O-])S(=O)[O-].[Na+].[Na+]`, the Activity in the data set with Leishmania mexicana [1] amounted to 175.9%.
In the data set on Leishmania mexicana [2], “MEGLUMINE ANTIMONATE [listing 1 of 2 here]” came in with an inhibition of 100%.
For `Nc1nc(N)c2cc(NCc3ccc(O)cc3)ccc2n1`, the Kd was found to be 2.4 µM on Pteridine reductase 1 and 1.02 µM in data set [4]. In the data set with Leishmania mexicana [2], the inhibition at 100 µM worked out at 0%. Further, the solubility in the data set “physchem” was found to be 0.38 mg/mL (≈ 1350 µM). In [3], this molecule gave a Retention_time of 3.081 min.
“MEGLUMINE ANTIMONATE [listing 2 of 2 here]” had an IC50 in the data set on Leishmania mexicana [5] of 183 µM.
As to `Nc1ccc2nc(N)nc(N)c2c1` [QUINAZOLINE-2,4,6-TRIAMINE], the values for the Kd (at Pteridine reductase 1; in [4]) were 58.8 µM and 84 µM, respectively. The molecule further yielded an inhibition at 100 µM with Leishmania mexicana [2] of 0%. This molecule showed a solubility in “physchem” above 9 mg/mL.
Consider `COc1cc(Cc2cnc(N)nc2N)cc(OC)c1OC` [TRIMETHOPRIM], for which the survival in the data set on Leishmania mexicana [6] was determined as 70%; in the data set on Leishmania mexicana [7] it was 100%. Also, the IC50 with Leishmania mexicana [8] was above 100 µM. For the same molecule, in the data set with Leishmania mexicana [2], at 100 µM the inhibition was 30%.
Consider `Nc1nc(N)c2cc(NCc3ccc([N+](=O)[O-])cc3)ccc2n1`, for which the values for the Kd (on Pteridine reductase 1; in [4]) were 1.43 µM and 0.241 µM, respectively. In addition, the IC50 in the data set on Leishmania mexicana [8] was above 100 µM. In the data set with Leishmania mexicana [2], this molecule yielded an inhibition at 100 µM of 20%. In addition, the Retention_time in [3] worked out at 3.841 min.
As to `Nc1nc(N)c2cc(NCCn3c(C(F)(F)F)nc4cc(Cl)c(Cl)cc43)ccc2n1`, at 100 µM the inhibition with Leishmania mexicana [2] was 0%. The same molecule showed a solubility in the data set “physchem” of 0.51 mg/mL (≈ 1120 µM). Besides, in [3], the Retention_time came to 3.188 min. This molecule also had a Kd in data set [4] of 0.752 µM.
Regarding `Nc1nc(N)c2cc([N+](=O)[O-])ccc2n1`, the results for the Kd (at Pteridine reductase 1; in data set [4]) were 0.261 µM and 15.8 µM, respectively.
In the case of `CCc1nc(N)nc(N)c1-c1ccc(Cl)cc1` [PYRIMETHAMINE], half-maximal inhibition in the data set with Leishmania mexicana [8] (IC50) was put at 100 µM. Moreover, testing at 100 µM in the data set on Leishmania mexicana [2] gave an inhibition of 50%.
For `CC1CS(=O)(=O)CCN1/N=C/c1ccc([N+](=O)[O-])o1` (stereo unspecified) [NIFURTIMOX], the viability at 48 h, 100 µM in the data set “in vitro” was 42%.
Turning to `COc1ccc(CNc2ccc3nc(N)nc(N)c3c2)cc1`, the Kd on Pteridine reductase 1 was found to be 2.85 µM; in data set [4], 1.58 µM. The IC50 in the data set on Leishmania mexicana [8] is 14.6 µM. In the data set on Leishmania mexicana [2], this molecule showed an inhibition at 100 µM of 100%. In “physchem”, this molecule registered a solubility of 0.25 mg/mL (≈ 846 µM). The Retention_time in data set [3] is 3.081 min.
